Data: ChEMBL document CHEMBL3271988, “Nitrogen analogues of 1,4-benzoquinones. Activities against the ascitic sarcoma 180 of mice” (J Med Chem, 1978)
Active and inactive are the calls of the source. The rule behind the calls is not given here.

Legend:
[1] = Redox potential of the compound in alcohol-water solution; conditions: buffer
[2] = Acute toxicity in single ip dosed Swiss mouse assessed as death up to 5 days; assay type: organism-based; conditions: in vivo
Outline: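 Male Swiss mice given one ip dose. LD50 taken as the single dose killing 50% of animals within 5 days.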

Sarcoma-180 [3] = assay: Antitumor activity against mouse Sarcoma 180 cells allografted in Swiss mouse assessed as survival at 70 mg/kg, ip three doses were given at 24 hrs interval starting 24 hrs after allograft injection measured after 5 days; assay type: functional, organism-based; parameters: dose 70 mg/kg
Outline: (§1)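 Swiss mice were injected ip with 10^6 ascitic sarcoma 180 cells. Three daily ip doses followed, the first 24 h after cell injection. The read-out was the number of mice surviving at 5 days, out of 6 treated.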

Sarcoma-180 [4] = assay: Antitumor activity against mouse Sarcoma 180 cells allografted in Swiss mouse assessed as weight gain at 70 mg/kg, ip three doses were given at 24 hrs interval starting 24 hrs after allograft injection measured after 3 days relative to control; assay type: functional; conditions: route intraperitoneal
Outline: (§2)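 Ascitic sarcoma 180 model in Swiss mice: 10^6 cells ip, then three ip doses at 24-h intervals beginning 24 h later. Mice were weighed 1 day after cell injection and again 3 days later (24 h after the third dose). Percent weight gain of treated mice was compared with saline-treated controls on the same schedule.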

Sarcoma-180 [5] = assay: Antitumor activity against mouse Sarcoma 180 cells allografted in Swiss mouse at 70 mg/kg, ip three doses were given at 24 hrs interval starting 24 hrs after allograft injection relative to control; assay type: functional; conditions: route intraperitoneal
Outline: (§3)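 Swiss mice given 10^6 ascitic sarcoma 180 cells ip; three ip doses at 24-h intervals starting 24 h later; controls received isotonic salt solution on the same schedule. […] Cures = alive without cancer cells at 60 days.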

[6] = Half life of the compound in water at pH 7 at 25 degC by spectrophotometry; assay type: physicochemical
Outline: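 Compound dissolved in absolute ethanol, then diluted into 0.01 M Tris buffer brought to pH 7 with HCl, 25 °C. Absorbance at λmax followed over hours or days; log absorbance vs time fitted by least squares, rate constant and half-time taken from the slope.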

Sarcoma-180 [7] = assay: Antitumor activity against mouse Sarcoma 180 cells allografted in Swiss mouse assessed as cure at 70 mg/kg, ip three doses were given at 24 hrs interval starting 24 hrs after allograft injection measured after 60 days; assay type: functional, organism-based; parameters: dose 70 mg/kg
Outline: (§4)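 Swiss mice given 10^6 ascitic sarcoma 180 cells ip. Starting 24 h later, three ip doses were given 24 h apart. Controls got isotonic salt solution on the same schedule. A cure was a mouse alive with no evidence of cancer cells 60 days after cell injection, reported per 6 mice.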

Sarcoma-180 [8] = assay: Antitumor activity against mouse Sarcoma 180 cells allografted in Swiss mouse assessed as survival time at 70 mg/kg, ip three doses were given at 24 hrs interval starting 24 hrs after allograft injection relative to control; assay type: functional; conditions: route intraperitoneal
Outline: (§5)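 Swiss mice inoculated ip with 10^6 ascitic sarcoma 180 cells. Compound given ip daily ×3 at 24-h intervals, starting 24 h after inoculation. Controls received isotonic saline on the same schedule; 6 mice per group. Mice alive at 60 days counted as 60 days in mean survival (±SD).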

Sarcoma-180 [9] = assay: Antitumor activity against mouse Sarcoma 180 cells allografted in Swiss mouse assessed as survival time at 60 mg/kg, ip three doses were given at 24 hrs interval starting 24 hrs after allograft injection relative to control; assay type: functional; conditions: route intraperitoneal
Outline: as §5

Sarcoma-180 [10] = assay: Antitumor activity against mouse Sarcoma 180 cells allografted in Swiss mouse assessed as weight gain at 60 mg/kg, ip three doses were given at 24 hrs interval starting 24 hrs after allograft injection measured after 3 days relative to control; assay type: functional; conditions: route intraperitoneal
Outline: as §2

Sarcoma-180 [11] = assay: Antitumor activity against mouse Sarcoma 180 cells allografted in Swiss mouse assessed as survival at 60 mg/kg, ip three doses were given at 24 hrs interval starting 24 hrs after allograft injection measured after 5 days; assay type: functional, organism-based; parameters: dose 60 mg/kg
Outline: as §1

Sarcoma-180 [12] = assay: Antitumor activity against mouse Sarcoma 180 cells allografted in Swiss mouse assessed as cure at 60 mg/kg, ip three doses were given at 24 hrs interval starting 24 hrs after allograft injection measured after 60 days; assay type: functional, organism-based; parameters: dose 60 mg/kg
Outline: as §4

Sarcoma-180 [13] = assay: Antitumor activity against mouse Sarcoma 180 cells allografted in Swiss mouse at 60 mg/kg, ip three doses were given at 24 hrs interval starting 24 hrs after allograft injection relative to control; assay type: functional; conditions: route intraperitoneal
Outline: (§6)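 Swiss mice received 10^6 ascitic sarcoma 180 cells ip, then three ip doses 24 h apart starting at 24 h. Controls got isotonic salt solution on the same schedule. T/C% is mean survival time of treated over controls (6 mice per group).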

Sarcoma-180 [14] = assay: Antitumor activity against mouse Sarcoma 180 cells allografted in Swiss mouse assessed as survival time at 8 mg/kg, ip three doses were given at 24 hrs interval starting 24 hrs after allograft injection relative to control; assay type: functional; conditions: route intraperitoneal
Outline: as §5

Sarcoma-180 [15] = assay: Antitumor activity against mouse Sarcoma 180 cells allografted in Swiss mouse assessed as weight gain at 8 mg/kg, ip three doses were given at 24 hrs interval starting 24 hrs after allograft injection measured after 3 days relative to control; assay type: functional; conditions: route intraperitoneal
Outline: as §2

Sarcoma-180 [16] = assay: Antitumor activity against mouse Sarcoma 180 cells allografted in Swiss mouse assessed as survival at 8 mg/kg, ip three doses were given at 24 hrs interval starting 24 hrs after allograft injection measured after 5 days; assay type: functional, organism-based; parameters: dose 8 mg/kg
Outline: as §1

Sarcoma-180 [17] = assay: Antitumor activity against mouse Sarcoma 180 cells allografted in Swiss mouse assessed as cure at 8 mg/kg, ip three doses were given at 24 hrs interval starting 24 hrs after allograft injection measured after 60 days; assay type: functional, organism-based; parameters: dose 8 mg/kg
Outline: as §4

Sarcoma-180 [18] = assay: Antitumor activity against mouse Sarcoma 180 cells allografted in Swiss mouse at 8 mg/kg, ip three doses were given at 24 hrs interval starting 24 hrs after allograft injection relative to control; assay type: functional; conditions: route intraperitoneal
Outline: as §3

Sarcoma-180 [19] = assay: Antitumor activity against mouse Sarcoma 180 cells allografted in Swiss mouse at 5 mg/kg, ip three doses were given at 24 hrs interval starting 24 hrs after allograft injection relative to control; assay type: functional; conditions: route intraperitoneal
Outline: as §6

Sarcoma-180 [20] = assay: Antitumor activity against mouse Sarcoma 180 cells allografted in Swiss mouse assessed as survival at 5 mg/kg, ip three doses were given at 24 hrs interval starting 24 hrs after allograft injection measured after 5 days; assay type: functional, organism-based; parameters: dose 5 mg/kg
Outline: as §1

Sarcoma-180 [21] = assay: Antitumor activity against mouse Sarcoma 180 cells allografted in Swiss mouse assessed as weight gain at 5 mg/kg, ip three doses were given at 24 hrs interval starting 24 hrs after allograft injection measured after 3 days relative to control; assay type: functional; conditions: route intraperitoneal
Outline: as §2

Sarcoma-180 [22] = assay: Antitumor activity against mouse Sarcoma 180 cells allografted in Swiss mouse assessed as survival time at 5 mg/kg, ip three doses were given at 24 hrs interval starting 24 hrs after allograft injection relative to control; assay type: functional; conditions: route intraperitoneal
Outline: as §5

Sarcoma-180 [23] = assay: Antitumor activity against mouse Sarcoma 180 cells allografted in Swiss mouse assessed as survival at 200 mg/kg, ip three doses were given at 24 hrs interval starting 24 hrs after allograft injection measured after 5 days; assay type: functional, organism-based; parameters: dose 200 mg/kg
Outline: as §1

Sarcoma-180 [24] = assay: Antitumor activity against mouse Sarcoma 180 cells allografted in Swiss mouse assessed as survival time at 200 mg/kg, ip three doses were given at 24 hrs interval starting 24 hrs after allograft injection relative to control; assay type: functional; conditions: route intraperitoneal
Outline: as §5

Sarcoma-180 [25] = assay: Antitumor activity against mouse Sarcoma 180 cells allografted in Swiss mouse at 200 mg/kg, ip three doses were given at 24 hrs interval starting 24 hrs after allograft injection relative to control; assay type: functional; conditions: route intraperitoneal
Outline: as §6

Sarcoma-180 [26] = assay: Antitumor activity against mouse Sarcoma 180 cells allografted in Swiss mouse assessed as weight gain at 200 mg/kg, ip three doses were given at 24 hrs interval starting 24 hrs after allograft injection measured after 3 days relative to control; assay type: functional; conditions: route intraperitoneal
Outline: as §2

Sarcoma-180 [27] = assay: Antitumor activity against mouse Sarcoma 180 cells allografted in Swiss mouse assessed as weight gain at 22.5 mg/kg, ip three doses were given at 24 hrs interval starting 24 hrs after allograft injection measured after 3 days relative to control; assay type: functional; conditions: route intraperitoneal
Outline: as §2

Sarcoma-180 [28] = assay: Antitumor activity against mouse Sarcoma 180 cells allografted in Swiss mouse assessed as survival time at 22.5 mg/kg, ip three doses were given at 24 hrs interval starting 24 hrs after allograft injection relative to control; assay type: functional; conditions: route intraperitoneal
Outline: as §5

Sarcoma-180 [29] = assay: Antitumor activity against mouse Sarcoma 180 cells allografted in Swiss mouse at 22.5 mg/kg, ip three doses were given at 24 hrs interval starting 24 hrs after allograft injection relative to control; assay type: functional; conditions: route intraperitoneal
Outline: as §6

Sarcoma-180 [30] = assay: Antitumor activity against mouse Sarcoma 180 cells allografted in Swiss mouse assessed as cure at 9 mg/kg, ip three doses were given at 24 hrs interval starting 24 hrs after allograft injection measured after 60 days; assay type: functional, organism-based; parameters: dose 9 mg/kg
Outline: as §4

Sarcoma-180 [31] = assay: Antitumor activity against mouse Sarcoma 180 cells allografted in Swiss mouse at 9 mg/kg, ip three doses were given at 24 hrs interval starting 24 hrs after allograft injection relative to control; assay type: functional; conditions: route intraperitoneal
Outline: as §3

Sarcoma-180 [32] = assay: Antitumor activity against mouse Sarcoma 180 cells allografted in Swiss mouse assessed as survival time at 9 mg/kg, ip three doses were given at 24 hrs interval starting 24 hrs after allograft injection relative to control; assay type: functional; conditions: route intraperitoneal
Outline: as §5

Sarcoma-180 [33] = assay: Antitumor activity against mouse Sarcoma 180 cells allografted in Swiss mouse assessed as survival at 9 mg/kg, ip three doses were given at 24 hrs interval starting 24 hrs after allograft injection measured after 5 days; assay type: functional, organism-based; parameters: dose 9 mg/kg
Outline: as §1

Sarcoma-180 [34] = assay: Antitumor activity against mouse Sarcoma 180 cells allografted in Swiss mouse assessed as weight gain at 9 mg/kg, ip three doses were given at 24 hrs interval starting 24 hrs after allograft injection measured after 3 days relative to control; assay type: functional; conditions: route intraperitoneal
Outline: as §2

Sarcoma-180 [35] = assay: Antitumor activity against mouse Sarcoma 180 cells allografted in Swiss mouse at 90 mg/kg, ip three doses were given at 24 hrs interval starting 24 hrs after allograft injection relative to control; assay type: functional; conditions: route intraperitoneal
Outline: as §3

Sarcoma-180 [36] = assay: Antitumor activity against mouse Sarcoma 180 cells allografted in Swiss mouse assessed as survival at 90 mg/kg, ip three doses were given at 24 hrs interval starting 24 hrs after allograft injection measured after 5 days; assay type: functional, organism-based; parameters: dose 90 mg/kg
Outline: as §1

Sarcoma-180 [37] = assay: Antitumor activity against mouse Sarcoma 180 cells allografted in Swiss mouse assessed as survival time at 90 mg/kg, ip three doses were given at 24 hrs interval starting 24 hrs after allograft injection relative to control; assay type: functional; conditions: route intraperitoneal
Outline: as §5

Sarcoma-180 [38] = assay: Antitumor activity against mouse Sarcoma 180 cells allografted in Swiss mouse assessed as weight gain at 90 mg/kg, ip three doses were given at 24 hrs interval starting 24 hrs after allograft injection measured after 3 days relative to control; assay type: functional; conditions: route intraperitoneal
Outline: as §2

O=C1C=C/C(=N/O)C=C1Cl
Redox potential [1]: 0.516 V
LD50 at 120 h [2]: 240 mg/kg
Activity (Sarcoma-180 [3]): Active
Activity (Sarcoma-180 [4]): 13.4%
T/C (Sarcoma-180 [5]): 130%
half-life [6]: 314 h
Activity (Sarcoma-180 [7]): inactive
Survival (Sarcoma-180 [8]): 12.2 days

COC1=C/C(=N\O)C=CC1=O
Survival (Sarcoma-180 [9]): 18.5 days
Redox potential [1]: 0.521 V
LD50 at 120 h [2]: 120 mg/kg
Activity (Sarcoma-180 [10]): 1.9%
Activity (Sarcoma-180 [11]): Active
Activity (Sarcoma-180 [12]): inactive
half-life [6]: 298 h
T/C (Sarcoma-180 [13]): 173%

O=C1C(Cl)=CC(=NBr)C=C1Cl
Survival (Sarcoma-180 [14]): 27.2 days
Activity (Sarcoma-180 [15]): -5.1%
Activity (Sarcoma-180 [16]): Active
Activity (Sarcoma-180 [17]): inactive
LD50 at 120 h [2]: 20 mg/kg
T/C (Sarcoma-180 [18]): 165%
half-life [6]: 3.7 h

O=C1C=CC(=NCl)C=C1
T/C (Sarcoma-180 [19]): 246%
Activity (Sarcoma-180 [20]): Active
Activity (Sarcoma-180 [21]): -6.9%
Redox potential [1]: 0.652 V
LD50 at 120 h [2]: 12.5 mg/kg
Survival (Sarcoma-180 [22]): 40.5 days
half-life [6]: 35.3 h

O=C1C=C/C(=N/O)C(I)=C1
Activity (Sarcoma-180 [23]): Active
Survival (Sarcoma-180 [24]): 23.7 days
Redox potential [1]: 0.531 V
LD50 at 120 h [2]: 550 mg/kg
T/C (Sarcoma-180 [25]): 171%
Activity (Sarcoma-180 [26]): 0%

O=C1C(Br)=CC(=NCl)C=C1Br
Activity (Sarcoma-180 [27]): -25%
Redox potential [1]: 0.665 V
LD50 at 120 h [2]: 63 mg/kg
half-life [6]: 23.3 h
Survival (Sarcoma-180 [28]): 41 days
T/C (Sarcoma-180 [29]): 218%

O=C1C(Br)=CC(=NBr)C=C1Br
Activity (Sarcoma-180 [30]): inactive
T/C (Sarcoma-180 [31]): 178%
Redox potential [1]: 0.678 V
LD50 at 120 h [2]: 25 mg/kg
Survival (Sarcoma-180 [32]): 22.8 days
Activity (Sarcoma-180 [33]): Active
half-life [6]: 10.4 h
Activity (Sarcoma-180 [34]): -3%

O=C1C=C/C(=N/O)C(Cl)=C1
T/C (Sarcoma-180 [35]): 304%
Redox potential [1]: 0.537 V
LD50 at 120 h [2]: 380 mg/kg
Activity (Sarcoma-180 [36]): Active
Survival (Sarcoma-180 [37]): 39 days
Activity (Sarcoma-180 [38]): -2.4%
